Calls of active or inactive are those of the source. The rule behind the calls is not given here.
Columns and labels:
Histone deacetylase 2 = Histone deacetylase 2 (Homo sapiens, UniProt Q92769); type: cell-based, HeLa
cells = type: functional, cell-based; settings: Homo sapiens, NCI-H460, 72 h
HCT-116 [1] = assay: Antiproliferative activity against human HCT116 cells assessed as growth inhibition after 72 hrs; type: functional, cell-based; settings: HCT-116, 72 h
Summary of the method: (§1)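 Log-phase cells seeded in duplicate in 6-well plates; drug added 24 h after seeding. Cells harvested 72 h after drug exposure and counted with a cell counter. IC50 = drug concentration giving 50% reduction in cell number versus untreated control.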

IGROV-1 [2] = assay: Antiproliferative activity against human IGROV1 cells assessed as growth inhibition after 72 hrs; type: functional, cell-based; settings: IGROV-1, 72 h
Summary of the method: as §1

[3] = Antiproliferative activity against p53 defective cis-platinum-resistant human IGROV1/Pt1 cells assessed as growth inhibition after 72 hrs; type: functional, cell-based; settings: IGROV-1/Pt1, 72 h
Summary of the method: as §1

Histone deacetylase 11 = molecular target: T1, Histone deacetylase 11 (Homo sapiens, UniProt Q96DB2); assay: Inhibition of human HDAC11 using fluorogenic tetrapeptide RHKKAc as substrate
T1 sequence (Q96DB2 whole entry): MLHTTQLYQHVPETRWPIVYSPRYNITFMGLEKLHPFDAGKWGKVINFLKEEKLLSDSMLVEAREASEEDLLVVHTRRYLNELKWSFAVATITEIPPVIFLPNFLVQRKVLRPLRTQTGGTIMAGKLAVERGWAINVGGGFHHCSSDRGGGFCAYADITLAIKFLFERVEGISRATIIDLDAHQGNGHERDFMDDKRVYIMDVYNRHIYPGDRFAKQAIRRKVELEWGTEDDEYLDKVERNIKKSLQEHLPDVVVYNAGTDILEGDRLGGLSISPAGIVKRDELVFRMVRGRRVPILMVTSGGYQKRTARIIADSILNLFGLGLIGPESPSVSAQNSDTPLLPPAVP

IGROV-1 [4] = assay: Induction of apoptosis in human IGROV1 cells at IC80 after 72 hrs by TUNEL and flow cytometry analysis (reference value: 4%); type: functional
[5] = molecular target: T2, Protein deacetylase HDAC6 (Homo sapiens) (UniProt Q9UBN7); assay: Inhibition of HDAC6 in human IGROV1 cells assessed as increase in tubulin acetylation at IC80 after 4 to 24 hrs by Western blot analysis; type: cell-based; settings: IGROV-1
T2 sequence (whole entry): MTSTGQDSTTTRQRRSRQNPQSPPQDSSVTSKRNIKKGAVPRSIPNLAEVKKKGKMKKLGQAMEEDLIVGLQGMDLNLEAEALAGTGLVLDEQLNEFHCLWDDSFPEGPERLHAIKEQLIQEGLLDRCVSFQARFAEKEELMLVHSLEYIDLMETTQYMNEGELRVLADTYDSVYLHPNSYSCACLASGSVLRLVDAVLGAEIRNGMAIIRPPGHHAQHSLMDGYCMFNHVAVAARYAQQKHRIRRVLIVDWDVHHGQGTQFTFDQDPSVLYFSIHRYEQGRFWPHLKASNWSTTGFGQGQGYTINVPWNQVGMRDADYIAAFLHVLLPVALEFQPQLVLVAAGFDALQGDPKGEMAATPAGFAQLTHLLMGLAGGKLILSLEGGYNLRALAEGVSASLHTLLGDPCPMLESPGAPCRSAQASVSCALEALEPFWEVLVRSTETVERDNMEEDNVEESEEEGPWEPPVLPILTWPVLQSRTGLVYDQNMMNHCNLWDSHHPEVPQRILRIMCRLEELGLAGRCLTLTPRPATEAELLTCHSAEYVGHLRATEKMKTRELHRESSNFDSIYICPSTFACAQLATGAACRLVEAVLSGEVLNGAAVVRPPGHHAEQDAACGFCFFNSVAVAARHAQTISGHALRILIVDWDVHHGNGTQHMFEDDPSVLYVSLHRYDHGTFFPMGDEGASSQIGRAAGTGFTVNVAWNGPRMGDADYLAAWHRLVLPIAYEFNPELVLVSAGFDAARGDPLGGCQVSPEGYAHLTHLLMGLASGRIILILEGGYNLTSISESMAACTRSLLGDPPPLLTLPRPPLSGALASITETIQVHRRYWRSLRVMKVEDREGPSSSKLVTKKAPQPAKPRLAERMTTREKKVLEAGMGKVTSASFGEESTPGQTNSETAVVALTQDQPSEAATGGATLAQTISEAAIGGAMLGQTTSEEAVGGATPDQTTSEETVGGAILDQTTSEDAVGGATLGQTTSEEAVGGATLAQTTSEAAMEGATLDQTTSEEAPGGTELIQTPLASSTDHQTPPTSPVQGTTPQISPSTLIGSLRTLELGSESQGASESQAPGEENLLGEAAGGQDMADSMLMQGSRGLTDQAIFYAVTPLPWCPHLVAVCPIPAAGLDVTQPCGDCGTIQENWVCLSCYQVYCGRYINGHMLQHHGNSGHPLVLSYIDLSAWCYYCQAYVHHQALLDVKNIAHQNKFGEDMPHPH
Summary of the method: (§2)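 Cells treated with various concentrations of HDAC inhibitors, collected, lysed and analysed by Western blotting.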

IGROV-1 [6] = assay: Induction of DNA damage in human IGROV1 cells assessed as p53 phosphorylation at Ser15 at 1 to 2 uM after 4 to 48 hrs by Western blot analysis; type: functional, cell-based
Summary of the method: as §2

IGROV-1 [7] = assay: Cell cycle arrest in human IGROV1 cells assessed as accumulation at G1 phase at IC80 after 24 hrs by propidium iodide staining-based flow cytometry (reference value: 49.98%); type: functional
Summary of the method: (§3)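 Cell-cycle distribution in IGROV-1 cells read by flow cytometry of propidium iodide–stained cells.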

IGROV-1 [8] = assay: Cell cycle arrest in human IGROV1 cells assessed as accumulation at S phase at IC80 after 24 hrs by propidium iodide staining-based flow cytometry (reference value: 36.81%); type: functional
Summary of the method: as §3

[9] = Cell cycle arrest in human IGROV1 cells assessed as accumulation at G2/M phase at IC80 after 24 hrs by propidium iodide staining-based flow cytometry (reference value: 13.21%); type: functional; settings: IGROV-1
Summary of the method: as §3

HCT-116 [10] = assay: Anticancer activity against human HCT116 cells xenografted in athymic nude Swiss mouse assessed as tumor growth inhibition at 50 mg/kg, po administered once-daily for 5 days a week for 5 weeks starting 3 days post tumor implantation; type: functional; settings: read-out: TGI
Summary of the method: (§4)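 Female athymic Swiss nude mice given 10⁷ exponentially growing HCT116 cells s.c. in the right flank; tumor lines maintained by serial s.c. fragment passage. Dosing began 3 days after implantation: 50 mg/kg orally, once daily 4–5 days/week for 5 weeks (24 doses total). Compound dissolved in DMSO, diluted in PBS with 5% Cremophor to 10% DMSO final.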

Mus musculus = assay: Toxicity in athymic nude Swiss mouse xenografted with human HCT116 cells at 50 mg/kg, po administered once-daily for 5 days a week for 5 weeks starting 3 days post tumor implantation; type: organism-based, HCT-116; set-up: dose 50 mg/kg, route oral; settings: in vivo
Summary of the method: as §4

Histone deacetylase 1 = Histone deacetylase 1 (Homo sapiens, UniProt Q13547); assay: Inhibition of human HDAC1 using fluorogenic tetrapeptide RHKKAc as substrate
Histone deacetylase 3 = Histone deacetylase 3 (Homo sapiens, UniProt O15379)
Histone deacetylase 4 = Histone deacetylase 4 (Homo sapiens, UniProt P56524); assay: Inhibition of human HDAC4 using fluorogenic tetrapeptide RHKKAc as substrate
Histone deacetylase 5 = Histone deacetylase 5 (Homo sapiens, UniProt Q9UQL6); assay: Inhibition of human HDAC5 using fluorogenic tetrapeptide RHKKAc as substrate
[11] = molecular target: T3, Protein deacetylase HDAC6 (Homo sapiens, UniProt Q9UBN7); assay: Inhibition of human HDAC6 using fluorogenic tetrapeptide RHKKAc as substrate
T3 sequence (Q9UBN7 whole entry): T2 sequence (whole entry)

Histone deacetylase 8 = molecular target: T4, Histone deacetylase 8 (Homo sapiens, UniProt Q9BY41); assay: Inhibition of human HDAC8 using fluorogenic tetrapeptide RHKKAc as substrate
T4 sequence (Q9BY41 whole entry): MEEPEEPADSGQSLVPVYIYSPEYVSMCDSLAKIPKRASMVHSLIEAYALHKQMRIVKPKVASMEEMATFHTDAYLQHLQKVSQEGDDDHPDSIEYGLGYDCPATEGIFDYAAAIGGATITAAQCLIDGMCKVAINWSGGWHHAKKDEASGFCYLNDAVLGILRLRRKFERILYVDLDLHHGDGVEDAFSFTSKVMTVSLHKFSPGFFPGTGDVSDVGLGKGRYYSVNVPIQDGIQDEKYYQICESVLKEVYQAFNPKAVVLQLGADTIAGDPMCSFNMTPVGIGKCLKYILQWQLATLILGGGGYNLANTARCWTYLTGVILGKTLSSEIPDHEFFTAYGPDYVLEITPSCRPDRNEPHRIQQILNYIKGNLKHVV

Histone deacetylase 9 = Histone deacetylase 9 (Homo sapiens, UniProt Q9UKV0); assay: Inhibition of human HDAC9 using fluorogenic tetrapeptide RHKKAc as substrate
[12] = molecular target: T5, Polyamine deacetylase HDAC10 (Homo sapiens, UniProt Q969S8); assay: Inhibition of human HDAC10 using fluorogenic tetrapeptide RHKKAc as substrate
T5 sequence (Q969S8 whole entry): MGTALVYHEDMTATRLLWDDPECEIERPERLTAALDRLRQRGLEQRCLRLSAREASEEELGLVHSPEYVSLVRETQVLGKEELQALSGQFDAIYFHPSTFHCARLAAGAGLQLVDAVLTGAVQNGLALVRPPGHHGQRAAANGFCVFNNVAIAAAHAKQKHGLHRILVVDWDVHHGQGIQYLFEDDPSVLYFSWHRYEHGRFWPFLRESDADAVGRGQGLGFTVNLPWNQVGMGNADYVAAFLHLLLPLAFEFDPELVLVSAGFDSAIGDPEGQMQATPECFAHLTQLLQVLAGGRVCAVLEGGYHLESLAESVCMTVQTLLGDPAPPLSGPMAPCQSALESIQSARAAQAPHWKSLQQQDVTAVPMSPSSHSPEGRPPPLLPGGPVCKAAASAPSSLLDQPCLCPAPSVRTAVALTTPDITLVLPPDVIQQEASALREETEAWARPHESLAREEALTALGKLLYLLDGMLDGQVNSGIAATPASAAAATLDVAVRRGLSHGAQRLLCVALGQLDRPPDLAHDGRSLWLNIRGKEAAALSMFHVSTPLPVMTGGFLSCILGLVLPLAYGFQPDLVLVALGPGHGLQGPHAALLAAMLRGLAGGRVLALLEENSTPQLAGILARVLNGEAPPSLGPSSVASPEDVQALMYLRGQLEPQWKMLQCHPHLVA

Histone deacetylase 5, sequence (Q9UQL6 whole entry): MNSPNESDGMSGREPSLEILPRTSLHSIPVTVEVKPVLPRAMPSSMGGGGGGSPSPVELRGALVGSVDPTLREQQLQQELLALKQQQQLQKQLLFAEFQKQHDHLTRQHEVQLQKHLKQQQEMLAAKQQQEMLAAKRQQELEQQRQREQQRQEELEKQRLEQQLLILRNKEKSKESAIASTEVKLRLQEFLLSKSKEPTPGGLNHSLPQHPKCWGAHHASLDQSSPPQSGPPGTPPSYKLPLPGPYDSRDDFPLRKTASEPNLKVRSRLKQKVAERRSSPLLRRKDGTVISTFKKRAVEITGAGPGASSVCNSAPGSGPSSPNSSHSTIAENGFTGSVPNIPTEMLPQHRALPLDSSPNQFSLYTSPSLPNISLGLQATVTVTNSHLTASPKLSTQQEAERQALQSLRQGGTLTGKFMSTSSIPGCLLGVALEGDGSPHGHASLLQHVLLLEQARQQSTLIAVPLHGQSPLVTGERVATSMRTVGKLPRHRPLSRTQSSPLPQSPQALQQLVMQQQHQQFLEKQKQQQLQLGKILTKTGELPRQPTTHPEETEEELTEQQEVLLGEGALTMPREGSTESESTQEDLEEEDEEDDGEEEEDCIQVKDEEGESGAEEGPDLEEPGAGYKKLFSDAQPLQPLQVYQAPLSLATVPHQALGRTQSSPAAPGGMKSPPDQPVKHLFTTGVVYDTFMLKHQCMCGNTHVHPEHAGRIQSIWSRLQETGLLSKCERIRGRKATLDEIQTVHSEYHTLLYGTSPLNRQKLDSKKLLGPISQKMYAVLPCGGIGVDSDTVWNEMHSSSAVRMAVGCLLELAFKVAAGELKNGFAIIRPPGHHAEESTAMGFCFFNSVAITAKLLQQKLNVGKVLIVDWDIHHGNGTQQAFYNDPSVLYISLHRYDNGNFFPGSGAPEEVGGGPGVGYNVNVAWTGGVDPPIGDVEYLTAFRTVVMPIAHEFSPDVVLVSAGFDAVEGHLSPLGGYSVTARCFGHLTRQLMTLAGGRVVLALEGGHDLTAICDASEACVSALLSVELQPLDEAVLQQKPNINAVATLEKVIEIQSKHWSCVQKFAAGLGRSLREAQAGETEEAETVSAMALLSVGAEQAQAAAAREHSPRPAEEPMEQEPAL
Histone deacetylase 1, sequence (Q13547 whole entry): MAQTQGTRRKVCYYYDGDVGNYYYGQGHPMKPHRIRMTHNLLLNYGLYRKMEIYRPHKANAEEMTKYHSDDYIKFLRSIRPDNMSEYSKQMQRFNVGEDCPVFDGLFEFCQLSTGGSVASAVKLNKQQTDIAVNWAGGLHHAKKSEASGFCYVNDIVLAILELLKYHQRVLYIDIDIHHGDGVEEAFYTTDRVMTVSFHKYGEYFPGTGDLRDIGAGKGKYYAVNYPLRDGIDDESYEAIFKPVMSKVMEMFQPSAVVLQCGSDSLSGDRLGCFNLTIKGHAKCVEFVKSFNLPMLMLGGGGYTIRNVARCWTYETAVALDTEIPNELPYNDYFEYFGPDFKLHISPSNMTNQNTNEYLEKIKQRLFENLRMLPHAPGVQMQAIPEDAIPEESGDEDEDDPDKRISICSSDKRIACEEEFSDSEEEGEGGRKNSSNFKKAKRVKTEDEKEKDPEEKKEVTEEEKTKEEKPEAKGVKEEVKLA
Histone deacetylase 4, sequence (P56524 whole entry): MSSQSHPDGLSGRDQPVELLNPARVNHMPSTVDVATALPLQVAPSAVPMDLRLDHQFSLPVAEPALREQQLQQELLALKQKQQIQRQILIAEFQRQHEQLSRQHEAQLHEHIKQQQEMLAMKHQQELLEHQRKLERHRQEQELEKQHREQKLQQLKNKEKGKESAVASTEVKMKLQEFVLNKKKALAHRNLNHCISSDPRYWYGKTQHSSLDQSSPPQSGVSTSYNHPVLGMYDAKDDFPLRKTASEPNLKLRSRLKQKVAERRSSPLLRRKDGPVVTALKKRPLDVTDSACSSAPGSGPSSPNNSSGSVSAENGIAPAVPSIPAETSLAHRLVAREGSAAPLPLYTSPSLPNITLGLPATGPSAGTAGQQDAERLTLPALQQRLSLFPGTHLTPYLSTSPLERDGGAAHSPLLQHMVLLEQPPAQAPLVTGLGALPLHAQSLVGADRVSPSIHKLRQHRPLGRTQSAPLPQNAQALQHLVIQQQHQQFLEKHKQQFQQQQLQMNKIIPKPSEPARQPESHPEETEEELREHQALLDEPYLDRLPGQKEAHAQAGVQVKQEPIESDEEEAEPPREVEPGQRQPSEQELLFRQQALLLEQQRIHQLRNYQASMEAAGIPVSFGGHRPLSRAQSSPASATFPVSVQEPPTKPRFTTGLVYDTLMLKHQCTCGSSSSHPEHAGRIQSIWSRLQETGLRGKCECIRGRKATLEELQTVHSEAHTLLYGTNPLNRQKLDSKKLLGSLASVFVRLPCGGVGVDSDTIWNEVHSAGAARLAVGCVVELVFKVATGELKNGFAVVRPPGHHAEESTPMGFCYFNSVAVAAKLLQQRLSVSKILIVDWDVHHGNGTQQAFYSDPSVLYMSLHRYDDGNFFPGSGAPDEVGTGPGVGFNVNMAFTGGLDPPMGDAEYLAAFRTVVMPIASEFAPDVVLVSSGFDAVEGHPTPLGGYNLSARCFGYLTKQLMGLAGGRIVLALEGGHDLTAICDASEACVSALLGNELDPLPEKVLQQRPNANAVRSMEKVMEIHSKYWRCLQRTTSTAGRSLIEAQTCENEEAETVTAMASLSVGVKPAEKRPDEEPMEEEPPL
Histone deacetylase 9, sequence (Q9UKV0 whole entry): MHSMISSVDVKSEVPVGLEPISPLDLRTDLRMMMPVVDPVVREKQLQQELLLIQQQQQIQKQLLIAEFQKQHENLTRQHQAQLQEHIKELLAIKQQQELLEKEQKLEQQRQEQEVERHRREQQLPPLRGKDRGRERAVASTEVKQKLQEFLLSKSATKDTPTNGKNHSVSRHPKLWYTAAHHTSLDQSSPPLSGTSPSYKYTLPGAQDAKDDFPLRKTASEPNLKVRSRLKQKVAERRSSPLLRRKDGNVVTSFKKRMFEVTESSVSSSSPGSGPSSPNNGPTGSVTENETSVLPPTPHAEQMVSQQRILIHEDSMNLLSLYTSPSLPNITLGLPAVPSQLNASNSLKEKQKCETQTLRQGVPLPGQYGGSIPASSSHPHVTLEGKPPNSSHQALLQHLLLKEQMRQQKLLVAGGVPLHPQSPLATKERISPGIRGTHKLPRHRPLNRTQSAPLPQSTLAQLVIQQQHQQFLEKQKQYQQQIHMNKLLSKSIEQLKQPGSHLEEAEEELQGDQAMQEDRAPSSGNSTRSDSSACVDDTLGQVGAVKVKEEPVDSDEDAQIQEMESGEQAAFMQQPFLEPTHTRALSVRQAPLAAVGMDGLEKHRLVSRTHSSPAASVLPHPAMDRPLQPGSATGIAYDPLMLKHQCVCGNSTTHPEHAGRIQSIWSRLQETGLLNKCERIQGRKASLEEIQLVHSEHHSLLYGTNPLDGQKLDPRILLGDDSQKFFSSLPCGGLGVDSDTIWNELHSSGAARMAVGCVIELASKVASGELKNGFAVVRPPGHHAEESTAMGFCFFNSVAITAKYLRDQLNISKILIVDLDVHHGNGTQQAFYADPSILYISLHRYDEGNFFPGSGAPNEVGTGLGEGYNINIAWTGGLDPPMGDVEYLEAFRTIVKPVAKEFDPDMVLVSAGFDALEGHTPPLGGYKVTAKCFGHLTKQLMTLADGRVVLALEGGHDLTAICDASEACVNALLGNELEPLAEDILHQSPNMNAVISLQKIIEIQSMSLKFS
Histone deacetylase 3, sequence (O15379 whole entry): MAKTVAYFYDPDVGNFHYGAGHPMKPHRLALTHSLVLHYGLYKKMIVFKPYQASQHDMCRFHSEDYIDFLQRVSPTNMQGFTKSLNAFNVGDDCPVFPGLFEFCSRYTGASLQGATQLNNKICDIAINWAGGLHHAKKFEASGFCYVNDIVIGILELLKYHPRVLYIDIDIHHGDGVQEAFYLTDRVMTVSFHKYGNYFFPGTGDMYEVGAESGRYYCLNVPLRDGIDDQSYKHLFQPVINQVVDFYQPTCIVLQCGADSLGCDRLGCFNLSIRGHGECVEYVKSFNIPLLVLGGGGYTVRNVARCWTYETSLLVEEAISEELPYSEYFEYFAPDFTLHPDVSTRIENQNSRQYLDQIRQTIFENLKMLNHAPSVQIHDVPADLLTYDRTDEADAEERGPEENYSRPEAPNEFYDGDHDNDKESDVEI
Histone deacetylase 2, sequence (Q92769 whole entry): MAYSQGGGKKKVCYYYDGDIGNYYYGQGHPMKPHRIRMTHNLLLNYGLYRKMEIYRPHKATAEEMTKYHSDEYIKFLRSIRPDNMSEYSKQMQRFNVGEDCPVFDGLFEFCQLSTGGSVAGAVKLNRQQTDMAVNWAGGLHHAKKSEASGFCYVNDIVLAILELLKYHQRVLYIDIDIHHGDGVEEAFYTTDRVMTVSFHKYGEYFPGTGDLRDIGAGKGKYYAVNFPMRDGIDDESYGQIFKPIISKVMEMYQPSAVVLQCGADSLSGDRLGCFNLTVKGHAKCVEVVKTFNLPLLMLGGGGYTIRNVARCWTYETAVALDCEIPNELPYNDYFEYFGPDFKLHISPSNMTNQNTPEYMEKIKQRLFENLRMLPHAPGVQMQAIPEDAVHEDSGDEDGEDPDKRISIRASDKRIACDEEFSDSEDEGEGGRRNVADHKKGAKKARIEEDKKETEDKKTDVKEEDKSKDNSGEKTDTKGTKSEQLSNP

IC50 (cells) [nM]	IC50 (HCT-116 [1]) [nM]	IC50 (Histone deacetylase 11) [nM]	SMILES	IC50 (IGROV-1 [2]) [nM]	IC50 [3] [nM]	Activity (IGROV-1 [4]) [%]	Activity (IGROV-1 [7]) [%]	Activity (IGROV-1 [8]) [%]	Activity [9] [%]	also measured
1420	1300	77000	COc1ccc(-c2ccc(/C=C/C(=O)NO)cc2)cc1C12CC3CC(CC(C3)C1)C2	960	1800	42	78.46	18.14	3.39	IC50 (Histone deacetylase 2): 2300 nM; Activity [5]: inactive; Activity (IGROV-1 [6]): Active; inhibition in vivo at 50 mg/kg (HCT-116 [10]): 60%; Activity (Mus musculus): Non-toxic
1300	1400	–	COc1ccc(-c2ccc3cc(C(=O)NO)ccc3c2)cc1C12CC3CC(CC(C3)C1)C2	1500	4160	–	–	–	–	–

The next lines start with the compound.

SMILES	IC50 (cells) [nM]	IC50 (HCT-116 [1]) [nM]	IC50 (Histone deacetylase 11) [nM]	IC50 (IGROV-1 [2]) [nM]	IC50 [3] [nM]	Activity (IGROV-1 [4]) [%]	Activity (IGROV-1 [7]) [%]	Activity (IGROV-1 [8]) [%]	Activity [9] [%]	also measured
COc1ccc(-c2ccc(/C=C/C(=O)NO)cc2)cc1	–	–	73000	–	–	90	42.05	55.84	2.11	IC50 (Histone deacetylase 1): 8550 nM; IC50 (Histone deacetylase 3): 84500 nM; IC50 (Histone deacetylase 4): 99400 nM; IC50 (Histone deacetylase 5): 29600 nM; IC50 [11]: 36.8 nM; IC50 (Histone deacetylase 8): 69.8 nM; IC50 (Histone deacetylase 9): 39300 nM; IC50 [12]: 91000 nM
O=C(/C=C/c1ccc(-c2ccc(O)c(C34CC5CC(CC(C5)C3)C4)c2)c(Cl)c1)NO	5400	5400	–	1340	1600	–	–	–	–	–
O=C(CCCCCCC(=O)Nc1ccccc1)NO [VORINOSTAT]	–	–	–	–	–	37	–	–	–	–
